Test results taken from ChEMBL document CHEMBL2086252, “Syntheses and evaluation of anticonvulsant activity of novel branched alkyl carbamates” (J Med Chem, 2012).
The source made the active and inactive calls. The calls are words filed in the database; no cut-off is given here.

Assays:
Mus musculus [1] = test: Anticonvulsant activity in albino CF1 mouse assessed as protection against subcutaneous metrazol-induced seizures at 30 mg/kg, ip after 0.5 hrs; assay type: functional, organism-based; design: dose 30 mg/kg
In short: (§1)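 Mice dosed ip at 30, 100 or 300 mg/kg, then tested 0.5 h and 4 h after administration in the MES or scMet test. Protection was recorded as animals protected over animals tested. Neurotoxicity was recorded as motor impairment or sedation, as animals affected over animals tested.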

Mus musculus [2] = test: Anticonvulsant activity in albino CF1 mouse assessed as protection against subcutaneous metrazol-induced seizures at 100 mg/kg, ip after 0.5 hrs; assay type: functional, organism-based; design: dose 100 mg/kg; in short: as §1
Mus musculus [3] = test: Anticonvulsant activity in albino CF1 mouse assessed as protection against subcutaneous metrazol-induced seizures at 300 mg/kg, ip after 0.5 hrs; assay type: functional, organism-based; design: dose 300 mg/kg; in short: as §1
Mus musculus [4] = test: Anticonvulsant activity in albino CF1 mouse assessed as protection against subcutaneous metrazol-induced seizures at 30 mg/kg, ip after 4 hrs; assay type: functional, organism-based; design: dose 30 mg/kg; in short: as §1
Mus musculus [5] = test: Anticonvulsant activity in albino CF1 mouse assessed as protection against subcutaneous metrazol-induced seizures at 100 mg/kg, ip after 4 hrs; assay type: functional, organism-based; design: dose 100 mg/kg; in short: as §1
Mus musculus [6] = test: Anticonvulsant activity in albino CF1 mouse assessed as protection against subcutaneous metrazol-induced seizures at 300 mg/kg, ip after 4 hrs; assay type: functional, organism-based; design: dose 300 mg/kg; in short: as §1
Mus musculus [7] = test: Anticonvulsant activity in albino CF1 mouse assessed as protection against maximal electroshock-induced seizures at 30 mg/kg, ip after 0.5 hrs; assay type: functional, organism-based; design: dose 30 mg/kg; in short: as §1
Mus musculus [8] = test: Anticonvulsant activity in albino CF1 mouse assessed as protection against maximal electroshock-induced seizures at 100 mg/kg, ip after 0.5 hrs; assay type: functional, organism-based; design: dose 100 mg/kg; in short: as §1
Mus musculus [9] = test: Anticonvulsant activity in albino CF1 mouse assessed as protection against maximal electroshock-induced seizures at 300 mg/kg, ip after 0.5 hrs; assay type: functional, organism-based; design: dose 300 mg/kg; in short: as §1
Mus musculus [10] = test: Anticonvulsant activity in albino CF1 mouse assessed as protection against maximal electroshock-induced seizures at 30 mg/kg, ip after 4 hrs; assay type: functional, organism-based; design: dose 30 mg/kg; in short: as §1
Mus musculus [11] = test: Anticonvulsant activity in albino CF1 mouse assessed as protection against maximal electroshock-induced seizures at 100 mg/kg, ip after 4 hrs; assay type: functional, organism-based; design: dose 100 mg/kg; in short: as §1
Mus musculus [12] = test: Anticonvulsant activity in albino CF1 mouse assessed as protection against maximal electroshock-induced seizures at 300 mg/kg, ip after 4 hrs; assay type: functional, organism-based; design: dose 300 mg/kg; in short: as §1
Mus musculus [13] = test: Neurotoxicity in albino CF1 mouse assessed as minimal motor impairment at 30 mg/kg, ip after 0.5 hrs by rotarod test; assay type: toxicity, organism-based; design: dose 30 mg/kg, route intraperitoneal; settings: in vivo; in short: as §1
Mus musculus [14] = test: Neurotoxicity in albino CF1 mouse assessed as minimal motor impairment at 100 mg/kg, ip after 0.5 hrs by rotarod test; assay type: toxicity, organism-based; design: dose 100 mg/kg, route intraperitoneal; settings: in vivo; in short: as §1
Mus musculus [15] = test: Neurotoxicity in albino CF1 mouse assessed as minimal motor impairment at 300 mg/kg, ip after 0.5 hrs by rotarod test; assay type: toxicity, organism-based; design: dose 300 mg/kg, route intraperitoneal; settings: in vivo; in short: as §1
Mus musculus [16] = test: Neurotoxicity in albino CF1 mouse assessed as minimal motor impairment at 30 mg/kg, ip after 4 hrs by rotarod test; assay type: toxicity, organism-based; design: dose 30 mg/kg, route intraperitoneal; settings: in vivo; in short: as §1
Mus musculus [17] = test: Neurotoxicity in albino CF1 mouse assessed as minimal motor impairment at 100 mg/kg, ip after 4 hrs by rotarod test; assay type: toxicity, organism-based; design: dose 100 mg/kg, route intraperitoneal; settings: in vivo; in short: as §1
Mus musculus [18] = test: Neurotoxicity in albino CF1 mouse assessed as minimal motor impairment at 300 mg/kg, ip after 4 hrs by rotarod test; assay type: toxicity, organism-based; design: dose 300 mg/kg, route intraperitoneal; settings: in vivo; in short: as §1
Rattus norvegicus [19] = test: Anticonvulsant activity in Sprague-Dawley albino rat assessed as protection against maximal electroshock-induced seizures at 30 mg/kg, po after 30 mins; assay type: functional, organism-based; design: dose 30 mg/kg
In short: (§2)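 Rats dosed orally. Anti-MES protection was scored as animals protected over animals tested at each time after dosing. Neurotoxicity was scored as motor impairment or sedation, as animals affected over animals tested.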

Rattus norvegicus [20] = test: Anticonvulsant activity in Sprague-Dawley albino rat assessed as protection against maximal electroshock-induced seizures at 30 mg/kg, po after 1 hr; assay type: functional, organism-based; design: dose 30 mg/kg; in short: as §2
Rattus norvegicus [21] = test: Anticonvulsant activity in Sprague-Dawley albino rat assessed as protection against maximal electroshock-induced seizures at 30 mg/kg, po after 2 hrs; assay type: functional, organism-based; design: dose 30 mg/kg; in short: as §2
Rattus norvegicus [22] = test: Neurotoxicity in Sprague-Dawley albino rat assessed as minimal motor impairment at 30 mg/kg, po by rotarod test; assay type: toxicity, organism-based; design: dose 30 mg/kg, route oral; settings: in vivo; in short: as §2
Rattus norvegicus [23] = test: Anticonvulsant activity in Sprague-Dawley albino rat assessed as protection against pilocarpine-induced status epilepticus at 200 mg/kg, ip; assay type: functional, organism-based; design: dose 200 mg/kg
In short: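 Pilocarpine status epilepticus model in rats. Number and severity of convulsive seizures were observed behaviourally.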

Rattus norvegicus [24] = test: Neurotoxicity in pilocarpine-induced status epilepticus Sprague-Dawley albino rat model assessed as minimal motor impairment at 100 mg/kg, ip after 0.25 hr by rotarod test; assay type: toxicity, organism-based; design: dose 100 mg/kg, route intraperitoneal; settings: in vivo
Rattus norvegicus [25] = test: Neurotoxicity in pilocarpine-induced status epilepticus Sprague-Dawley albino rat model assessed as minimal motor impairment at 300 mg/kg, ip after 0.25 hr by rotarod test; assay type: toxicity, organism-based; design: dose 300 mg/kg, route intraperitoneal; settings: in vivo
In short: (§3)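 Rat pilocarpine status epilepticus model: test carbamate given at 0 or 30 min after the first observed Racine stage 3 motor seizure, which marks SE onset. Neurotoxicity was scored within the same model.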

Rattus norvegicus [26] = test: Neurotoxicity in pilocarpine-induced status epilepticus Sprague-Dawley albino rat model assessed as minimal motor impairment at 100 mg/kg, ip after 0.5 hrs by rotarod test; assay type: toxicity, organism-based; design: dose 100 mg/kg, route intraperitoneal; settings: in vivo
Rattus norvegicus [27] = test: Neurotoxicity in pilocarpine-induced status epilepticus Sprague-Dawley albino rat model assessed as minimal motor impairment at 300 mg/kg, ip after 0.5 hrs by rotarod test; assay type: toxicity, organism-based; design: dose 300 mg/kg, route intraperitoneal; settings: in vivo; in short: as §3
Rattus norvegicus [28] = test: Neurotoxicity in pilocarpine-induced status epilepticus Sprague-Dawley albino rat model assessed as minimal motor impairment at 100 mg/kg, ip after 1 hr by rotarod test; assay type: toxicity, organism-based; design: dose 100 mg/kg, route intraperitoneal; settings: in vivo
Rattus norvegicus [29] = test: Neurotoxicity in pilocarpine-induced status epilepticus Sprague-Dawley albino rat model assessed as minimal motor impairment at 300 mg/kg, ip after 1 hr by rotarod test; assay type: toxicity, organism-based; design: dose 300 mg/kg, route intraperitoneal; settings: in vivo; in short: as §3
Rattus norvegicus [30] = test: Neurotoxicity in pilocarpine-induced status epilepticus Sprague-Dawley albino rat model assessed as minimal motor impairment at 100 mg/kg, ip after 2 hrs by rotarod test; assay type: toxicity, organism-based; design: dose 100 mg/kg, route intraperitoneal; settings: in vivo
Rattus norvegicus [31] = test: Neurotoxicity in pilocarpine-induced status epilepticus Sprague-Dawley albino rat model assessed as minimal motor impairment at 300 mg/kg, ip after 2 hrs by rotarod test; assay type: toxicity, organism-based; design: dose 300 mg/kg, route intraperitoneal; settings: in vivo; in short: as §3
Rattus norvegicus [32] = test: Neurotoxicity in pilocarpine-induced status epilepticus Sprague-Dawley albino rat model assessed as minimal motor impairment at 100 mg/kg, ip after 4 hrs by rotarod test; assay type: toxicity, organism-based; design: dose 100 mg/kg, route intraperitoneal; settings: in vivo
Rattus norvegicus [33] = test: Anticonvulsant activity in Sprague-Dawley albino rat assessed as protection against maximal electroshock-induced seizures at 30 mg/kg, po after 15 mins; assay type: functional, organism-based; design: dose 30 mg/kg; in short: as §2
Rattus norvegicus [34] = test: Anticonvulsant activity in Sprague-Dawley albino rat assessed as protection against maximal electroshock-induced seizures at 30 mg/kg, po after 4 hrs; assay type: functional, organism-based; design: dose 30 mg/kg; in short: as §2
Rattus norvegicus [35] = test: Neurotoxicity in pilocarpine-induced status epilepticus Sprague-Dawley albino rat model assessed as minimal motor impairment at 30 mg/kg, ip after 0.25 hr by rotarod test; assay type: toxicity, organism-based; design: dose 30 mg/kg, route intraperitoneal; settings: in vivo; in short: as §3
Rattus norvegicus [36] = test: Neurotoxicity in pilocarpine-induced status epilepticus Sprague-Dawley albino rat model assessed as minimal motor impairment at 30 mg/kg, ip after 0.5 hrs by rotarod test; assay type: toxicity, organism-based; design: dose 30 mg/kg, route intraperitoneal; settings: in vivo; in short: as §3
Rattus norvegicus [37] = test: Neurotoxicity in pilocarpine-induced status epilepticus Sprague-Dawley albino rat model assessed as minimal motor impairment at 30 mg/kg, ip after 1 hr by rotarod test; assay type: toxicity, organism-based; design: dose 30 mg/kg, route intraperitoneal; settings: in vivo; in short: as §3
Rattus norvegicus [38] = test: Neurotoxicity in pilocarpine-induced status epilepticus Sprague-Dawley albino rat model assessed as minimal motor impairment at 30 mg/kg, ip after 2 hrs by rotarod test; assay type: toxicity, organism-based; design: dose 30 mg/kg, route intraperitoneal; settings: in vivo; in short: as §3
Rattus norvegicus [39] = test: Neurotoxicity in pilocarpine-induced status epilepticus Sprague-Dawley albino rat model assessed as minimal motor impairment at 300 mg/kg, ip after 4 hrs by rotarod test; assay type: toxicity, organism-based; design: dose 300 mg/kg, route intraperitoneal; settings: in vivo; in short: as §3
Rattus norvegicus [40] = test: Neurotoxicity in pilocarpine-induced status epilepticus Sprague-Dawley albino rat model assessed as minimal motor impairment at 30 mg/kg, ip after 4 hrs by rotarod test; assay type: toxicity, organism-based; design: dose 30 mg/kg, route intraperitoneal; settings: in vivo; in short: as §3
Rattus norvegicus [41] = test: Anticonvulsant activity in Sprague-Dawley albino rat assessed as protection against pilocarpine-induced status epilepticus at 130 mg/kg, ip administered 0 and 30 mins after status epilepticus onset

Compound: CC(C)(C)COC(N)=O
- Activity (Mus musculus [1]): inactive
- Activity (Mus musculus [2]): inactive
- Activity (Mus musculus [3]): inactive
- Activity (Mus musculus [4]): inactive
- Activity (Mus musculus [5]): inactive
- Activity (Mus musculus [6]): inactive
- Activity (Mus musculus [7]): inactive
- Activity (Mus musculus [8]): inactive
- Activity (Mus musculus [9]): inactive
- Activity (Mus musculus [10]): inactive
- Activity (Mus musculus [11]): inactive
- Activity (Mus musculus [12]): inactive
- Activity (Mus musculus [13]): Non-toxic
- Activity (Mus musculus [14]): Non-toxic
- Activity (Mus musculus [15]): Non-toxic
- Activity (Mus musculus [16]): Non-toxic
- Activity (Mus musculus [17]): Non-toxic
- Activity (Mus musculus [18]): Non-toxic
- Activity (Rattus norvegicus [19]): inactive
- Activity (Rattus norvegicus [20]): inactive
- Activity (Rattus norvegicus [21]): inactive
- Activity (Rattus norvegicus [22]): Non-toxic
- Activity (Rattus norvegicus [23]): Active
- Activity (Rattus norvegicus [24]): Non-toxic
- Activity (Rattus norvegicus [25]): Toxic
- Activity (Rattus norvegicus [26]): Non-toxic
- Activity (Rattus norvegicus [27]): Toxic
- Activity (Rattus norvegicus [28]): Non-toxic
- Activity (Rattus norvegicus [29]): Toxic
- Activity (Rattus norvegicus [30]): Non-toxic
- Activity (Rattus norvegicus [31]): Toxic
- Activity (Rattus norvegicus [32]): Non-toxic

Compound: CC1(C)C(COC(N)=O)C1(C)C
- Activity (Mus musculus [1]): inactive
- Activity (Mus musculus [2]): inactive
- Activity (Mus musculus [3]): Active
- Activity (Mus musculus [4]): inactive
- Activity (Mus musculus [5]): inactive
- Activity (Mus musculus [6]): inactive
- Activity (Mus musculus [7]): inactive
- Activity (Mus musculus [9]): Active
- Activity (Mus musculus [10]): inactive
- Activity (Mus musculus [11]): inactive
- Activity (Mus musculus [12]): inactive
- Activity (Mus musculus [13]): Non-toxic
- Activity (Mus musculus [14]): Non-toxic
- Activity (Mus musculus [15]): Toxic
- Activity (Mus musculus [16]): Non-toxic
- Activity (Mus musculus [17]): Non-toxic
- Activity (Mus musculus [18]): Non-toxic
- Activity (Rattus norvegicus [33]): inactive
- Activity (Rattus norvegicus [19]): inactive
- Activity (Rattus norvegicus [21]): inactive
- Activity (Rattus norvegicus [34]): inactive
- Activity (Rattus norvegicus [22]): Non-toxic
- Activity (Rattus norvegicus [24]): Toxic
- Activity (Rattus norvegicus [25]): Toxic
- Activity (Rattus norvegicus [35]): Non-toxic
- Activity (Rattus norvegicus [26]): Toxic
- Activity (Rattus norvegicus [27]): Toxic
- Activity (Rattus norvegicus [36]): Non-toxic
- Activity (Rattus norvegicus [28]): Toxic
- Activity (Rattus norvegicus [29]): Toxic
- Activity (Rattus norvegicus [37]): Non-toxic
- Activity (Rattus norvegicus [30]): Non-toxic
- Activity (Rattus norvegicus [31]): Toxic
- Activity (Rattus norvegicus [38]): Non-toxic
- Activity (Rattus norvegicus [32]): Non-toxic
- Activity (Rattus norvegicus [39]): Non-toxic
- Activity (Rattus norvegicus [40]): Non-toxic
- Activity (Rattus norvegicus [41]): inactive
